Converted amounts (≈) assume the structure as drawn. The source made the active and inactive calls. The rule behind the calls is not given here.
How the values were obtained:
[1] = test system: Neutrophil; assay: Inhibition of serum-opsonized zymosan-stimulated ROS production in bovine neutrophils by luminol-dependent chemiluminescence assay; assay type: functional, cell-based; settings: Bos taurus
[2] = target: Dehydrogenase/reductase SDR family member 9 (Homo sapiens) (UniProt Q9BPW9); assay: Inhibition of 3alpha-HSD
[3] = test system: L929; assay: Antiproliferative activity against mouse L929 cells; assay type: cell-based
How it was run: (§1)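 GI50 or CC50 values were read from mean dose-response curves, with 4 parallels per concentration.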

[4] = test system: HeLa; assay: Cytotoxicity against human HeLa cells; assay type: functional; how it was run: as §1
[5] = test system: K562; assay: Antiproliferative activity against human K562 cells; assay type: functional; how it was run: as §1
[6] = target: T1, Prostaglandin G/H synthase 2 (Homo sapiens, UniProt P35354)
T1 sequence (P35354 whole entry): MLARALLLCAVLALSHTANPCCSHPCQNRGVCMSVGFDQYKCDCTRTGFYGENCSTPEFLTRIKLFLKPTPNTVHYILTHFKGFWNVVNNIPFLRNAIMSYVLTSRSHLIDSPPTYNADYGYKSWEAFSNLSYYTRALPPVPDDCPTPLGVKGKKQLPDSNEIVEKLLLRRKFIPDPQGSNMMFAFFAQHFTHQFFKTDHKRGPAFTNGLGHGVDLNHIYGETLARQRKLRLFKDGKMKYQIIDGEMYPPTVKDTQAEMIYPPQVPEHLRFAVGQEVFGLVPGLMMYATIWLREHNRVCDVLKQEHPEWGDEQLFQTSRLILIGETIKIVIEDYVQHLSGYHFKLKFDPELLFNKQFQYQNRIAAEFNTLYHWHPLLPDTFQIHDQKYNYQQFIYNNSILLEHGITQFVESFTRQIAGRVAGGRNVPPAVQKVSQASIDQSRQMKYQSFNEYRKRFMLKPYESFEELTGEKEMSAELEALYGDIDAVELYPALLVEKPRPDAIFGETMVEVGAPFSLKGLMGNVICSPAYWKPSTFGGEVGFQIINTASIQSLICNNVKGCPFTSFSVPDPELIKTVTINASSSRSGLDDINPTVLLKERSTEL

[7] = Growth inhibition of human HM02 cells; assay type: functional; how it was run: as §1
[8] = test system: HepG2; assay: Growth inhibition of human HepG2 cells; assay type: functional; how it was run: as §1
[9] = test system: MCF7; assay: Growth inhibition of human MCF7 cells; assay type: functional; how it was run: as §1

Sequence of Dehydrogenase/reductase SDR family member 9 (Homo sapiens) (Q9BPW9 whole entry): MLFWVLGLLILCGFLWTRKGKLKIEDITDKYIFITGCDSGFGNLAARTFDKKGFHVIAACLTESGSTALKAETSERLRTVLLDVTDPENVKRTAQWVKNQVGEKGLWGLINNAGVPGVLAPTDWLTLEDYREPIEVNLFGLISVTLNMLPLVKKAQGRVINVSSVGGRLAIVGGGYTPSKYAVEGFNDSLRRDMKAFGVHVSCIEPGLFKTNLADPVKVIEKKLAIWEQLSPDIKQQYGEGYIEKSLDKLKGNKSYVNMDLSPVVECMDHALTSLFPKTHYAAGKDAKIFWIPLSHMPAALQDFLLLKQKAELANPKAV

Structure (SMILES) | Activity [1] | Activity [2] | GI50 [3] | CC50 [4] | GI50 [5] | IC50 [6] | GI50 [7] | GI50 [8] | GI50 [9]
C=C1CC[C@@H]2C(C)(C)CCC[C@@]2(C)[C@@H]1Cc1cc(O)ccc1O | Active | Active |  |  |  |  |  |  | 
COc1c(C[C@H]2C(C)=CC[C@H]3C(C)(C)CCC[C@]23C)cc2c(c1C=O)OCO2 (racemic) [PROTECTED SIPHONODICTYAL C] |  | Active | 24 µM | 41.4 µM | 21.1 µM |  |  |  | 
C=C1CC[C@@H]2C(C)(C)CCC[C@@]2(C)[C@@H]1CC1=CC(=O)C=CC1=O | Active |  |  |  |  |  |  |  | 
CC1=CC[C@H]2C(C)(C)CCC[C@]2(C)[C@H]1/C=C1\C=C2OCOC2=CC1=O (racemic) |  | Active | 6.2 µM | 7.4 µM | 3.5 µM |  |  |  | 
COc1cccc2c1C(=O)c1c(O)c3c(c(O)c1C2=O)C[C@@](O)(C(=O)CO)C[C@@H]3O[C@H]1C[C@H](N)[C@H](O)[C@H](C)O1 [DOXORUBICIN] |  |  | 1.2 µM | 2 µM | 1 µM |  |  |  | 
CC1=CC[C@@H]2C(C)(C)CCC[C@@]2(C)[C@@H]1Cc1cc(O)ccc1O | Active |  |  |  |  |  |  |  | 
C=C1CC[C@H]2C(C)(C)CCC[C@]2(C)[C@H]1/C=C1\C=C2OCOC2=CC1=O (racemic) [SESQUITERPENE CYCLOHEXADIENONE] |  |  | 12.9 µM | 20.6 µM | 6.2 µM |  |  |  | 
COc1ccc(O)c(O)c1/C=C1\[C@@H](C)CC[C@H]2C(C)(C)CCC[C@]12C (racemic) [(+/-)-WIEDENDIOL B] |  | Active | 63.1 µM | 38.1 µM | 35.8 µM | 0.7 µM |  |  | 
COC1=CC(=O)C(O)=C(C[C@@]2(C)C3=C(CC[C@@H]2C)C(C)(C)CCC3)C1=O (racemic) |  |  | 14 µM | 62.3 µM | 6.1 µM |  |  |  | 
COC1=CC(=O)C(OC)=C(/C=C2\[C@@H](C)CC[C@H]3C(C)(C)CCC[C@]23C)C1=O |  |  | 41.6 µM | 75.3 µM | 20.7 µM |  |  |  | 
COC1=CC(=O)C(O)=C(/C=C2\[C@@H](C)CC[C@H]3C(C)(C)CCC[C@]23C)C1=O (racemic) |  | Active | 27.1 µM | 75.1 µM | 13.4 µM |  | 3.1 µg/mL (≈ 8.65 µM) | 3.6 µg/mL (≈ 10 µM) | 2.6 µg/mL (≈ 7.25 µM)
CC1=CC[C@@H]2C(C)(C)CCC[C@@]2(C)[C@@H]1CC1=CC(=O)C=CC1=O | Active | Active |  |  |  |  |  |  | 
COC1=CC(=O)C(=O)C(C[C@@]2(C)C3=C(CC[C@@H]2C)C(C)(C)CCC3)=C1OC (racemic) |  | Active | 73.4 µM | 61.3 µM | 26.6 µM |  |  |  | 
COc1ccc(O)c(O)c1C[C@@]1(C)C2=C(CC[C@@H]1C)C(C)(C)CCC2 (racemic) [SESQUITERPENE HYDROQUINONE] |  |  | 59.9 µM | 41.3 µM | 25.6 µM |  |  |  | 
C=C1CC[C@@H]2C(C)(C)CCC[C@@]2(C)[C@@H]1CC1=C(O)C(=O)C=C(OC)C1=O (racemic) |  | Active | 20.9 µM | 72.1 µM | 8.4 µM |  | 5.3 µg/mL (≈ 14.8 µM) | 6 µg/mL (≈ 16.7 µM) | 2.4 µg/mL (≈ 6.69 µM)

— ChEMBL document CHEMBL1152740, “Synthesis and pharmacological activities of some sesquiterpene quinones and hydroquinones” (Bioorg Med Chem, 2009)
